The text below walks through data of ChEMBL document CHEMBL1150314, “Design and synthesis of N-alkyl oxindolylidene acetic acids as a new class of potent Cdc25A inhibitors” (Bioorg Med Chem Lett, 2008).

This test addresses T1, M-phase inducer phosphatase 1 (Homo sapiens, UniProt P30304).
T1 sequence (P30304 whole entry): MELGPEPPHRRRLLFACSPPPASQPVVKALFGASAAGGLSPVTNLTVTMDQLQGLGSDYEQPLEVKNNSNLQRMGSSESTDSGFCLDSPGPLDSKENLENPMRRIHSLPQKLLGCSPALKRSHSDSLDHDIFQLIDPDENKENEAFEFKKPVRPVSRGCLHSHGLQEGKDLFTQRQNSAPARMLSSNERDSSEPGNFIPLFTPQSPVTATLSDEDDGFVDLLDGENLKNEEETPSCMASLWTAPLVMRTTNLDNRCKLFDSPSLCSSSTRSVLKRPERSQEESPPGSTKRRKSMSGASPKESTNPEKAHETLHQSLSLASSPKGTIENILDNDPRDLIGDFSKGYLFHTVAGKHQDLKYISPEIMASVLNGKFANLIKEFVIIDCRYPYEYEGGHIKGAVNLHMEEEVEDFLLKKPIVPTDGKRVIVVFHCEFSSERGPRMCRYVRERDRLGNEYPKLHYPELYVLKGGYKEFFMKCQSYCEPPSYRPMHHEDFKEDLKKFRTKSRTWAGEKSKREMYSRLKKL
The experiment in a line: Inhibition of human Cdc25A phosphatase activity. Put shortly:
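Recombinant human Cdc25A catalytic domain; phosphatase activity measured by dephosphorylation of 40 μM O-methylfluorescein monophosphate in 50 mM Tris–HCl pH 8.0, 100 mM NaCl, 1 mM dithiothreitol. IC50 taken as mean of two–five experiments, with standard deviation reported.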
As to `O=C(O)/C=C1/C(=O)N(CCCc2ccccc2)c2ccccc21`, the IC50 (usually the point on the concentration scale where inhibition reaches its midpoint) is above 100 µM.
Take `CCCCCCCCCCN1C(=O)/C(=C/C(=O)O)c2ccccc21`: the IC50 was 13 µM.
The same measure for `CCCCCCCCCCCCN1C(=O)/C(=C/C(=O)OC)c2ccccc21`: 37 µM; for `CCCCCCCCCCCCN1C(=O)/C(=C/C(=O)O)c2ccccc21`: 2.6 µM; for `CCCCCCCCCCCCn1cc(CC(=O)O)c2ccccc21`: 8 µM.
`CCCCCCN1C(=O)/C(=C\C(=O)O)c2ccccc21` gave an IC50 above 100 µM.
The same measure for `CC(C)CCC[C@@H](C)[C@H]1CCC2/C(=C/C(=O)O)CCC[C@@]21C` (stereo not given in full): 12 µM; for `CCCCCCCCCCCCN1C(=O)C(=O)c2ccccc21`: 15 µM.
Consider `CCCCCCCCCCCCN1C(=O)/C(=N/O)c2ccccc21`, for which half-maximal inhibition (IC50) was put at 33 µM.
As to `CCCCCCCCCCN1C(=O)/C(=C\C(=O)O)c2ccccc21`, the IC50 was determined as 12 µM.
As to `CCCCCCCCCCCCCCCCN1C(=O)/C(=C/C(=O)O)c2ccccc21`, 1.9 µM corresponded to half-maximal inhibition (IC50).
Compound `CCCCCCCCCCCCCCN1C(=O)/C(=C/C(=O)O)c2ccccc21` gave an IC50 of 2.3 µM.
The same measure for `CCCCCCCCCCCCN1C(=O)/C(=C\C(=O)O)c2ccccc21`: 2.9 µM.
Turning to `CCCCCCN1C(=O)/C(=C/C(=O)O)c2ccccc21`, the IC50 was above 100 µM.
In turn, `CCCCCCCCN1C(=O)/C(=C\C(=O)O)c2ccccc21` showed an IC50 of 39 µM.
With `CCCCCCCCCCCCCCN1C(=O)/C(=C\C(=O)O)c2ccccc21`, the IC50 turned out to be 1.7 µM.
With `CCOCCOCCOCCN1C(=O)/C(=C/C(=O)O)c2ccccc21`, the IC50 was above 100 µM.
The same measure for `CCCCCCCCCCCCN1C(=O)C(CC(=O)O)c2ccccc21` (stereo not given): 50 µM; for `CCCCCCCCCCCCCCCCN1C(=O)/C(=C\C(=O)O)c2ccccc21`: 1.6 µM; for `CCCCCCCCN1C(=O)/C(=C/C(=O)O)c2ccccc21`: 78 µM.
